Assay results published in ChEMBL document CHEMBL1144528, “Synthesis of 8-thiabicyclo[3.2.1]octanes and their binding affinity for the dopamine and serotonin transporters” (Bioorg Med Chem, 2007).

Columns and labels:
Macaca mulatta = species: Macaca mulatta; test: Selectivity for rhesus monkey DAT over rhesus monkey SERT
In short: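 Ratio of SERT IC50 ([3H]citalopram binding) to DAT IC50 ([3H]WIN35,428 binding), both measured in monkey caudate-putamen membranes.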

Transporter = Transporter (Macaca mulatta, UniProt Q7JHP9); test: Displacement of [3H]WIN-35428 from DAT in rhesus monkey caudate-putamen; format: tissue-based
In short: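 Rhesus or cynomolgus caudate-putamen membranes (4 mg original wet weight/mL) in 50 mM Tris·HCl pH 7.4, 100 mM NaCl. Incubated 2 h at 0-4 °C with 0.3 nM [3H]WIN35,428 and a range of drug concentrations. Filtered on 0.1% BSA-soaked glass fibre filters and scintillation counted. Nonspecific binding defined with 30 μM (-)-cocaine. IC50 is the mean of ≥2 experiments in different brains, each in triplicate.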

[1] = target: Sodium-dependent serotonin transporter (Macaca mulatta, UniProt Q9MYX0); test: Displacement of [3H]citalopram from SERT in rhesus monkey caudate-putamen; format: tissue-based
In short: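 Caudate-putamen membranes from rhesus or cynomolgus monkey (4 mg original wet weight/mL) in 50 mM Tris·HCl pH 7.4 with 100 mM NaCl. Incubated with 1 nM [3H]citalopram and a range of test drug concentrations for 2 h at 0-4 °C. Filtered over glass fibre filters pre-soaked in 0.1% polyethyleneimine, then scintillation counted. IC50 is the mean of ≥2 independent experiments in different brains, each in triplicate.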

Transporter, sequence (Q7JHP9 whole entry): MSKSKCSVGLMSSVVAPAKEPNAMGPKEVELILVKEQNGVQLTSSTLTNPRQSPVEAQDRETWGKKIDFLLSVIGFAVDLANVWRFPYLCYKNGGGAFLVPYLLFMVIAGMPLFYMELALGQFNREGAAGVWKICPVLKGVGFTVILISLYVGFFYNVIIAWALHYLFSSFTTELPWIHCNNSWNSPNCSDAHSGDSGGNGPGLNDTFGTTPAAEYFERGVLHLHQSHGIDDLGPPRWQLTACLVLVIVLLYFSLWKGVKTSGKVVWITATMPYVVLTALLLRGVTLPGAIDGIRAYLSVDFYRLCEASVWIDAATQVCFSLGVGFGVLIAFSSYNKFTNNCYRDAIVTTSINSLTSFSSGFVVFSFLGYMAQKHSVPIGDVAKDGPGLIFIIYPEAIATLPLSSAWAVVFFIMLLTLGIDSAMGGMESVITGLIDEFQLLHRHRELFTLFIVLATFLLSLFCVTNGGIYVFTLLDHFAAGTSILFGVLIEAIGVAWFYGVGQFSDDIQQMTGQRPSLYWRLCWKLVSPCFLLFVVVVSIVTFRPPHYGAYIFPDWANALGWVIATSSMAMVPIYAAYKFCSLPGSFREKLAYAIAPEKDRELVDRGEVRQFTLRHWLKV
Sodium-dependent serotonin transporter, sequence (Q9MYX0 whole entry): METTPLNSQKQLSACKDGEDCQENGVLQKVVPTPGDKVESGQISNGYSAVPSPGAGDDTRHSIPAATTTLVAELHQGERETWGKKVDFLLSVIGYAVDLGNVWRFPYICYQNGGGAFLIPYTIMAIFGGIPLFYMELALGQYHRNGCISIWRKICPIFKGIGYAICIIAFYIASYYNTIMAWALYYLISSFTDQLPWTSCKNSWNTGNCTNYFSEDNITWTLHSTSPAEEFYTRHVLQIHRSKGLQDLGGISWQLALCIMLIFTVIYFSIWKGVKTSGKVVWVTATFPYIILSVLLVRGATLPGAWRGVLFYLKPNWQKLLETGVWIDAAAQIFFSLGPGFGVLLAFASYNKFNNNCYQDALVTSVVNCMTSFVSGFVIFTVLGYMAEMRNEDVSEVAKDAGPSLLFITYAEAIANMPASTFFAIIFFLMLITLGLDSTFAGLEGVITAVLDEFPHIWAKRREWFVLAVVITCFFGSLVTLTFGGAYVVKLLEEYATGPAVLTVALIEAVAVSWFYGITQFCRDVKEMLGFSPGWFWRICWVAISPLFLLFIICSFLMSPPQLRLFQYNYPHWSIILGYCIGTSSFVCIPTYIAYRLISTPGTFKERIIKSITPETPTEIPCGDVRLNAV

| Compound | Ratio IC50 (Macaca mulatta) | IC50 (Transporter) [nM] | IC50 [1] [nM] |
| --- | --- | --- | --- |
| COC(=O)[C@@H]1C2CCC(C[C@H]1c1ccc(F)c(F)c1)S2 (some centres not stated) | 88 | 11.3 | 1000 |
| COC(=O)C1=C(c2ccc(Br)cc2)CC2CCC1S2 (configuration not stated) | > 2750 | 9.1 | > 25000 |
| COC(=O)[C@@H]1C2CCC(C[C@H]1c1ccc(Cl)c(Cl)c1)[S+]2[O-] (some centres not stated) | > 346 | 7.8 | > 3000 |
| COC(=O)C1=C(c2ccc(Cl)c(Cl)c2)CC2CCC1O2 (configuration not stated) | 600 | 10 | 6000 |
| COC(=O)[C@@H]1C2CCC(C[C@H]1c1ccc(Cl)c(F)c1)S2 (some centres not stated) | 100 | 7 | 702 |
| COC(=O)C1=C(c2ccc(F)cc2)CC2CCC1S2 (configuration not stated) | > 127 | 220 | > 30000 |
| COC(=O)[C@@H]1C2CCC(C[C@H]1c1ccccc1)S2 (some centres not stated) | > 57 | 140 | > 8000 |
| COC(=O)C1=C(c2ccc3ccccc3c2)CC2CCC1S2 (configuration not stated) | > 163 | 8 | > 1000 |
| COC(=O)[C@@H]1[C@@H]2CCC(C[C@@H]1c1ccc(Cl)c(Cl)c1)O2 | 1.2 | 47 | 58 |
| COC(=O)[C@@H]1C2CCC(C[C@H]1c1ccc(F)cc1)S2 (some centres not stated) | > 186 | 59 | > 11000 |
| COC(=O)C1=C(c2ccc(F)c(Cl)c2)CC2CCC1S2 (configuration not stated) | > 789 | 7.6 | > 6000 |
| COC(=O)[C@@H]1C2CCC(C[C@H]1c1ccc(F)c(Cl)c1)S2 (some centres not stated) | 68 | 7.1 | 480 |
| COC(=O)[C@@H]1C2CCC(C[C@@H]1c1ccc(Cl)c(Cl)c1)S2 (some centres not stated) | 1.5 | 5.7 | 8 |
| COC(=O)[C@@H]1C2CCC(C[C@@H]1c1ccc(Cl)c(F)c1)[S+]2[O-] (some centres not stated) | > 286 | 14 | > 4000 |
| COC(=O)[C@@H]1[C@H]2CCC(C[C@H]1c1ccc(Cl)c(Cl)c1)N2C | 68 | 0.4 | 27 |
| COC(=O)[C@@H]1[C@H]2[C@H](O)CC(C[C@@H]1c1ccc(Cl)c(Cl)c1)N2C | 50 | 0.3 | 15 |
| COC(=O)C1=C(c2ccc(Cl)c(Cl)c2)CC2CC[C@H]1O2 | 460 | 4.6 | 2120 |
| COC(=O)[C@@H]1C2CCC(C[C@H]1c1ccc(Br)cc1)S2 (some centres not stated) | 57 | 6 | 342 |
| COC(=O)C1=C(c2ccc(Cl)c(Cl)c2)CC2CCC1C2 (configuration not stated) | 727 | 7.1 | 5160 |
| COC(=O)[C@H]1[C@@H](c2ccc(Cl)c(Cl)c2)CC2CC[C@H]1O2 | 1.4 | 3.3 | 4.7 |

| Compound | Ratio IC50 (Macaca mulatta) | IC50 (Transporter) [nM] | IC50 [1] [nM] |
| --- | --- | --- | --- |
| COC(=O)C1=C(c2ccc(I)cc2)CC2CCC1S2 (configuration not stated) | > 1300 | 6.7 | > 8000 |
| COC(=O)C1=C(c2ccc(Cl)c(F)c2)CC2CCC1S2 (configuration not stated) | > 5000 | 10 | > 50000 |
| COC(=O)C1=C(c2ccc(Cl)c(Cl)c2)CC2CCC1S2 (configuration not stated) | > 800 | 4.5 | > 3000 |
| COC(=O)[C@@H]1[C@@H]2CCC(C[C@H]1c1ccc(Cl)c(Cl)c1)S2 | 14 | 10 | 139 |
| COC(=O)[C@@H]1C2CCC(C[C@H]1c1ccc3ccccc3c1)S2 (some centres not stated) | 4.5 | 8 | 36 |
| COC(=O)[C@@H]1[C@H]2CCC(C[C@H]1c1ccc(Cl)c(Cl)c1)S2 | 8 | 4.9 | 39 |
| COC(=O)[C@@H]1C2CCC(C[C@@H]1c1ccc3ccccc3c1)S2 (some centres not stated) | 0.8 | 16 | 13 |
| COC(=O)C1=C(c2ccc(Cl)c(Cl)c2)CC2CC[C@@H]1N2C | 4 | 490 | 1900 |
| COC(=O)[C@@H]1[C@H]2CCC(C[C@H]1c1ccc(Cl)c(Cl)c1)O2 | 13 | 2.3 | 31 |
| COC(=O)C1=C(c2ccccc2)CC2CCC1S2 (configuration not stated) | > 11 | 910 | > 10000 |
| COC(=O)[C@@H]1C2CCC(C2)C[C@H]1c1ccc(Cl)c(Cl)c1 (some centres not stated) | 13 | 13 | 166 |
| COC(=O)C1=C(c2ccc(F)c(F)c2)CC2CCC1S2 (configuration not stated) | > 133 | 75 | > 10000 |
| COC(=O)[C@@H]1C2CCC(C[C@@H]1c1ccc(F)c(F)c1)S2 (some centres not stated) | 7 | 32 | 235 |
| COC(=O)[C@@H]1C2CCC(C[C@H]1c1ccc(Cl)c(F)c1)[S+]2[O-] (some centres not stated) | > 824 | 17 | > 14000 |
| COC(=O)[C@@H]1C2CCC(C2)C[C@@H]1c1ccc(Cl)c(Cl)c1 (some centres not stated) | 3.4 | 9.6 | 33 |
| COC(=O)[C@@H]1C2CCC(C[C@H]1c1ccc(F)c(F)c1)[S+]2[O-] (some centres not stated) | > 775 | 89 | > 69000 |
| COC(=O)[C@@H]1C2CCC(C[C@H]1c1ccc(I)cc1)S2 (some centres not stated) | 8 | 9 | 70 |
| COC(=O)C1=C(c2ccc(Cl)c(Cl)c2)CC2CC[C@H]1N2C | 723 | 1.2 | 867 |
| COC(=O)[C@@H]1[C@@H]2CCC(C[C@H]1c1ccc(Cl)c(Cl)c1)O2 | 51 | 56 | 2860 |
